What was measured:
Rattus norvegicus [1] = assay: In vivo triglyceride lowering activity when dosed as 0.01 % of the diet; format: functional
In short: (§1)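 Normal rats were dosed in the diet. Serum sterol and triglyceride levels were measured and expressed as the mean percent of control values. Significance versus control was reported at p < 0.05, 0.01 and 0.001.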

Rattus norvegicus [2] = assay: In vivo triglyceride lowering activity dosed at 0.10 % of the diet.; format: functional; in short: as §1
Rattus norvegicus [3] = assay: In vivo sterol lowering activity when dosed as 0.01 % of the diet; format: functional; in short: as §1
Rattus norvegicus [4] = assay: In vivo sterol lowering activity when dosed as 0.03 % of the diet; format: functional; in short: as §1
Rattus norvegicus [5] = assay: In vivo triglyceride lowering activity when dosed at 0.03 % of the diet; format: functional; in short: as §1
Rattus norvegicus [6] = assay: In vivo sterol lowering activity at dose of 0.10 % of the diet; format: functional; in short: as §1
[7] = molecular target: T1, Sterol O-acyltransferase 1 (Rattus norvegicus) (UniProt O70536); assay: In vitro inhibition of acyl coenzyme A:cholesterol acyltransferase; parameters: concentration or dose not given beside the values; settings: concentration not given here
T1 sequence (whole entry): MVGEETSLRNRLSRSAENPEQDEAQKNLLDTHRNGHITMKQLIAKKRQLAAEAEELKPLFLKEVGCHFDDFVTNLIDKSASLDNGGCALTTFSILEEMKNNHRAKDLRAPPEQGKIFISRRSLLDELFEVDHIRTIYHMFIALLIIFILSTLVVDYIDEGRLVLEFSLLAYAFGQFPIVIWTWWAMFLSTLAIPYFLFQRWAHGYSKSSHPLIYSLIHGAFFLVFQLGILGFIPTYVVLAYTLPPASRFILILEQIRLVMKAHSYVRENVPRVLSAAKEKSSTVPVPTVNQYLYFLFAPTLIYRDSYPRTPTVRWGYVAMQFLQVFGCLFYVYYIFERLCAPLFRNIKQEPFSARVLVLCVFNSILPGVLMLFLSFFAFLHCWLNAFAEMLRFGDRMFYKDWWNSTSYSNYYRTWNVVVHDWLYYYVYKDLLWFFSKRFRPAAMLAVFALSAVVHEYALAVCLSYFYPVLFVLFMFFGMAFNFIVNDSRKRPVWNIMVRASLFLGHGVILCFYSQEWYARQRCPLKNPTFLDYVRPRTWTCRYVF
In short: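 Enzyme fatty acyl-CoA:cholesterol acyltransferase (ACAT), assayed in vitro at a single drug concentration of 5.2 μg/mL. The value is the mean percent inhibition of enzyme activity.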

| Compound | serum triglyceride level, percent of control (Rattus norvegicus [1]) [%] | serum triglyceride, percent of control (Rattus norvegicus [2]) [%] | serum sterol level, % of control (Rattus norvegicus [3]) [%] | serum sterol level, percent of control (Rattus norvegicus [4]) [%] | serum triglyceride level, percent of control (Rattus norvegicus [5]) [%] | serum sterol level, percent of control (Rattus norvegicus [6]) [%] | inhibition [7] [%] |
| --- | --- | --- | --- | --- | --- | --- | --- |
| CCCCCCCCCCCCCCCCNc1ccc(C(=O)OCC(C)O)cc1 (stereo unspecified) | <67 | <59 | 96 | <82 | <61 | <89 | < 19 |
| CCCCCCCCCCCCCCCCNc1ccc(C(=O)NCC(O)CO)cc1 (stereo unspecified) | 114 | <48 | 99 | 88 | <73 | <72 | < 61 |
| CCCCCCCCCCCCCCCCNc1ccc(C(=O)OCC(O)COC(=O)c2cccnc2)cc1 (stereo unspecified) | 93 | <63 | 103 | 108 | 83 | 84 | 0 |
| CCCCCCCCCCCCCCCCN(C=O)c1ccc(C(=O)O)cc1 | 77 | 78 | <89 | 96 | 100 | 105 | 12 |
| CCCCCCCCCCCCCCCCNc1ccc(C(=O)O)c(C)c1 | 112 | 105 | 101 | 100 | 121 | 103 | 38 |
| CCCCCCCCCCCCCCCCNc1csc(C(=O)O)c1 | 112 | 79 | 98 | 101 | 103 | 98 | 70 |
| CCCCCCCCCCCCCCCCNC1CCC(C(=O)O)CC1 (stereo unspecified) | 75 | 71 | 97 | <86 | 79 | <75 | < 48 |
| CCCCCCCCCCCCCCN(CC)c1ccc(C(=O)O)cc1 | 90 | 80 | 93 | 98 | 92 | 88 | < 38 |
| CCCCCCCCCCCCCCCCNc1ccc(C(SCC)SCC)cc1 | 86 | 77 | 96 | 101 | 106 | 88 | 0 |
| CCCCCCCCCCCCCCCCNc1ccc(C(=O)OCC2CO2)cc1 (stereo unspecified) | <74 | <53 | 92 | <75 | <60 | <75 | 13 |
| CCCCCCCCCCCCCCCCNc1ccc(C(=O)O)cn1 | 121 | 94 | 102 | <84 | 88 | 90 | < 45 |
| CCCCCCCCCCCCCCCCNc1ccc(C(=O)NC(C)=O)cc1 | 86 | 74 | 93 | <87 | 73 | 91 | < 35 |
| CCCCCCCCCCCCCCCCNc1ccc(C(=O)NCCC(=O)O)cc1 | 99 | <55 | <90 | 93 | 78 | <86 | 49 |

Source: ChEMBL document CHEMBL1122366, “Potential antiatherosclerotic agents. 3. Substituted benzoic and non benzoic acid analogues of cetaben” (1983)
